These results are taken from ChEMBL document CHEMBL4000163, “Pyrazole derived ultra-short antimicrobial peptidomimetics with potent anti-biofilm activity” (Eur J Med Chem, 2017).

In brackets after ≈: the same amount, converted by molar mass. Activity calls are given as the source filed them. The rule behind the calls is not given here.

The test system of data set [1] is Staphylococcus aureus. Description: Antimicrobial activity against Staphylococcus aureus KCTC 1621 using 4 hrs trypsin incubated compound measured after overnight incubation by radial diffusion assay. In kind it is functional. A digest of the protocol:
(§1)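 Radial diffusion: mid-log cells (2×10^6 CFU/ml in LB) in 0.7% agarose. Peptide stock (10 mg/mL) added to trypsin in PBS (0.2 µg/mL), 4 h at 37 °C, stopped by liquid-nitrogen freezing; 10 µL on paper discs on the plates, overnight at 37 °C. Clearance-zone diameters measured.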

For data set [2], the system named is Enterococcus faecium. Description: Potency index, ratio of melittin MIC100 to compound MIC100 for vancomycin-resistant Enterococcus faecium ATCC 51559. It counts as functional.
The subject of data set [3] is Escherichia coli. Nature of the data set: Antimicrobial activity against Escherichia coli KCTC 1682 in presence of CaCl2. In kind it is functional. Summed up:
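MIC in LB medium with added 150 mM NaCl, 1 mM MgCl₂ or 2.5 mM CaCl₂. Inoculum of 2 × 10⁶ CFU/mL with peptide. Otherwise as the broth microdilution MIC assay; MIC is the lowest concentration giving 100% growth inhibition.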

For data set [4], the system named is RAW264.7. Description: Antiinflammatory activity in mouse RAW264.7 cells assessed as inhibition of LPS-induced TNF-alpha production preincubated with cells followed by LPS addition measured after 6 hrs by ELISA. In kind it is functional, cell-based. Summed up: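 RAW264.7 cells seeded at 5 × 10⁴ cells/well, left overnight, then given peptide at 37 °C. Unbound peptide was washed off with PBS (five washes) before LPS (20 ng/mL) was added for 6 h at 37 °C. TNF-α in the samples was measured by mouse ELISA. Mean ± SEM of technical triplicates, one-way ANOVA with Bonferroni post-test.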

The subject of data set [5] is Escherichia coli. Description: Antimicrobial activity against Escherichia coli KCTC 1682 using 4 hrs trypsin incubated compound measured after overnight incubation by radial diffusion assay. It counts as functional. Summed up: as §1
Data set [6] has as its system RAW264.7. Nature of the data set: Antiinflammatory activity in mouse RAW264.7 cells assessed as inhibition of LPS-induced nitric oxide production at 16 ug/mL after 24 hrs by Griess method. The settings on record: RAW264.7, 24 h. It counts as functional. A digest of the protocol:
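RAW264.7 macrophages (5×10^5 cells/mL) stimulated with LPS (20 ng/mL), with or without peptide, for 24 h. Supernatants were mixed 1:1 with Griess reagent (1% sulfanilamide, 0.1% naphthylethylenediamine, 2% phosphoric acid) for 10 min at room temperature, read at 540 nm, and quantified against an NaNO₂ standard curve. Mean ± SEM of technical triplicates, ANOVA with Bonferroni post-test.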

The subject of data set [7] is Staphylococcus epidermidis. Description: Antimicrobial activity against Staphylococcus epidermidis KCTC 1917 incubated for 18 to 20 hrs by broth microdilution assay. It counts as functional. The settings on record: read-out: MIC100. Summed up: (§2)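 Broth microdilution in 1% peptone. Inoculum was 2 × 10⁶ CFU/mL mixed 1:1 with serial 2-fold peptide dilutions and incubated 18–20 h at 37 °C. Growth was read as absorbance at 600 nm; MIC is the lowest peptide concentration giving 100% growth inhibition.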
In general terms: Broth dilution looks for growth in wells or tubes with falling amounts of substance.

The test system of data set [8] is RAW264.7. Description: Antiinflammatory activity in mouse RAW264.7 cells assessed as inhibition of LPS-induced iNOS mRNA expression at 16 ug/mL after 6 hrs by RT-PCR method. It counts as functional, cell-based. Summed up:
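RAW264.7 cells plated at 5×10^5 cells/well and cultured overnight. They were stimulated with 20 ng/mL LPS, with or without peptide, in DMEM with 10% bovine serum, for 3 h (TNF-α) or 6 h (iNOS). Total RNA was reverse-transcribed with oligo(dT)15 primers and amplified for 30 cycles (annealing 55 °C). mRNA was analysed by PCR.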

Data set [9] in a line: Therapeutic index, ratio of MHC for sheep RBC to MIC for Staphylococcus epidermidis KCTC 1917.
Data set [10] deals with Staphylococcus aureus. Description: Induction of cytoplasmic membrane depolarization in Staphylococcus aureus KCTC 1621 assessed as loss of membrane potential after 1 hr by DiSC3(5) dye based fluorescence assay. It counts as functional.
In data set [11] the test system is Pseudomonas aeruginosa. Description: Antibacterial activity against multidrug-resistant Pseudomonas aeruginosa CCARM 2095 after 18 to 20 hrs by broth microdilution assay. It counts as functional. The settings on record: read-out: MIC100. A digest of the protocol: (§3)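 Broth microdilution in 1% peptone: bacteria at 2 × 10⁶ CFU/mL mixed 1:1 with serial 2-fold peptide dilutions, 18-20 h at 37 °C; growth read as absorbance at 600 nm. MIC taken as lowest concentration giving 100% growth inhibition.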

A short description of data set [12]: Therapeutic index, ratio of MHC for sheep RBC to geometric mean of MICs for four bacterial strains.
Data set [13] concerns Enterococcus faecium. Nature of the data set: Antibacterial activity against vancomycin-resistant Enterococcus faecium ATCC 51559 after 18 to 20 hrs by broth microdilution assay. It counts as functional. The settings on record: read-out: MIC100. Summed up:
as §3

In data set [14] the test system is Staphylococcus aureus. Description: Potency index, ratio of melittin MIC100 to compound MIC100 for Staphylococcus aureus KCTC 1621. It counts as functional.
The test system of data set [15] is Escherichia coli. Nature of the data set: Induction of outer membrane permeabilization in Escherichia coli KCTC 1682 assessed as NPN uptake by spectrofluorophotometric analysis. In kind it is functional. Summed up: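 E. coli KCTC 1682 at OD600 0.05 in 5 mM HEPES pH 7.2 with 5 mM KCN; NPN 10 µM final, background fluorescence recorded (ex 350, em 420 nm). Peptide aliquots at various concentrations added and fluorescence followed over time until no further rise.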

In data set [16] the test system is Staphylococcus aureus. Nature of the data set: Antimicrobial activity against Staphylococcus aureus KCTC 1621 in presence of CaCl2. It counts as functional. A digest of the protocol:
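MIC by microdilution with 2 × 10⁶ CFU/ml S. aureus KCTC 1621 in LB medium supplemented with physiological salt: 150 mM NaCl, 1 mM MgCl₂ or 2.5 mM CaCl₂; growth inhibition endpoint as in the standard MIC assay.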

Data set [17] concerns Pseudomonas aeruginosa. Description: Antimicrobial activity against Pseudomonas aeruginosa KCTC 1637 incubated for 18 to 20 hrs by broth microdilution assay. It counts as functional. The settings on record: read-out: MIC100. Summed up: as §2
The subject of data set [18] is Pseudomonas aeruginosa. Description: Potency index, ratio of LL-37 MIC100 to compound MIC100 for Pseudomonas aeruginosa KCTC 1637. It counts as functional.
For data set [19], the system named is RAW264.7. Description: Cytotoxicity against mouse RAW264.7 cells up to 32 ug/mL after 2 days by MTT assay. It counts as cell-based. The settings on record: raw264.7, 48 h. Summed up:
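Cells in DMEM with 10% FBS seeded at 2×10^4 cells/well and incubated 24 h at 37 °C, 5% CO₂. Serial 2-fold peptide dilutions were added for 2 days, then MTT for 4 h. Formazan was dissolved in 20% SDS/0.01 M HCl and read at 570 nm. Survival is expressed as a percentage of untreated cells.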
In general terms: Tetrazolium assays rely on reduction of a dye to a coloured formazan, in cell work by metabolically active cells.

Data set [20] relates to Staphylococcus aureus. Nature of the data set: Antibacterial activity against methicillin resistant Staphylococcus aureus CCARM 3090 after 18 to 20 hrs by broth microdilution assay. In kind it is functional. The settings on record: read-out: MIC100. Summed up: as §3

The term inhibition denotes the drop in the measured response relative to a control, in per cent. For the compound `N=C(N)NCCC[C@H](NC(=O)c1nn(CCc2cccc3ccccc23)cc1NC(=O)[C@H](CCCNC(=N)N)NC(=O)c1nn(CCc2cccc3ccccc23)cc1N)C(N)=O`, the result with Staphylococcus aureus [1], with Escherichia coli [5] and with Staphylococcus aureus [10] was Active. Also, the Ratio with Enterococcus faecium [2] is 2; with Staphylococcus aureus [14], 4; with Pseudomonas aeruginosa [18], 8. Besides, the MIC stood at 32 µg/mL in the data set with Escherichia coli [3]; 32 µg/mL (≈ 37.4 µM) in data set [7]; 8 µg/mL (≈ 9.35 µM) in the data set on Pseudomonas aeruginosa [11]; 8 µg/mL (≈ 9.35 µM) with Enterococcus faecium [13]; 8 µg/mL with Staphylococcus aureus [16]; 8 µg/mL (≈ 9.35 µM) in the data set on Pseudomonas aeruginosa [17]. In the data set with Staphylococcus aureus [20], the MIC turned out to be 8 µg/mL (≈ 9.35 µM). For the same compound, the inhibition result in the data set with RAW264.7 [4] is “Dose-dependent effect”. Besides, in the data set on RAW264.7 [6], the inhibition at 16 µg/mL was greater than 85%. Also, the inhibition result with RAW264.7 [8] was “Active”. For the same compound, the TI in [9] and in data set [12] was 53.9 in each case. Moreover, the Activity result is “Dose-dependent effect” with Escherichia coli [15] and “Non-Toxic” in the data set with RAW264.7 [19].
